ADAM17 inh: inhibitors of human ADAM17. recombinant ADAM17, EDANS/DABCYL FRET peptide cleavage. hit rate 0.83% among 370,000. inhibition, % at 6.95 µM;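 active = inhibition above the mean of compounds lying between control limits plus 3 SD, set per campaign, cut at about 8.5% in these data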;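 also: 0% = DMSO-only wells as the low control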
NR2E3 ag-1: activates human photoreceptor nuclear receptor NR2E3; Q9Y5X4; GST-NR2E3/biotin-RetCOR TR-FRET, 1536-well; inhibition of corepressor binding, % at 4.78 µM; hit rate 0.12% among 320,000; AID 2300;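 active = percent inhibition above the cutoff of mean plus 3 SD of all tested compounds, set per screening campaign, cut at about 20% in these data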;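 also: 0% = DMSO wells and 100% = biotin wells as full block of FRET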
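System: GST-tagged NR2E3 plus biotinylated RetCOR corepressor; Amount: 1.35 nM GST-tagged NR2E3 final; Dosing: single nominal compound dose of 4.8 µM; Schedule: 5 h incubation at 4 °C; Technique: TR-FRET with europium anti-GST and streptavidin-D2, 340 nm excitation; Controls: biotin wells as high control, 0.6% DMSO wells as low control.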
NR2E3 ag-2: human photoreceptor-specific nuclear receptor agonism | Q9Y5X4 | CHO-S Gal4-NCOR/VP16-NR2E3 two-hybrid, luciferase | inhibition of corepressor binding, % at 3.98 µM | hit rate 0.35% among 360,000 | AID 602229;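 active = inhibition above the mean of all tested compounds plus 3 SD, cut at about 70% in these data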;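 also: 0% = DMSO with NR2E3 transfected cells and 100% = cells lacking NR2E3 construct; higher means lower luciferase signal from less NR2E3 corepressor binding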
ADAM10 inh: inhibits human ADAM10; recombinant ADAM10, EDANS/DABCYL FRET peptide cleavage, 3 h; AID 720582; O14672; hit rate 0.62% among 370,000; inhibition, % at 7 µM;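 active = inhibition above a per-campaign cutoff equal to the mean of compounds falling between control-based bounds plus 3 SD, cut at about 20% in these data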;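 also: 0% = DMSO wells while the 100% control is not disclosed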
KLK7 zymogen act: activators of human kallikrein-7 zymogen. P49862. purified proKLK7, EDANS-DABCYL substrate fluorescence; 100% is mature enzyme control, 0% vehicle. activation, % at 7 µM. hit rate 0.9% among 370,000. AID 652039;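 active = activation above the mean of all tested compounds plus 3 SD, computed per campaign excluding outliers beyond control limits, cut at about 13% in these data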
Target sequence (P49862 whole entry, looked up): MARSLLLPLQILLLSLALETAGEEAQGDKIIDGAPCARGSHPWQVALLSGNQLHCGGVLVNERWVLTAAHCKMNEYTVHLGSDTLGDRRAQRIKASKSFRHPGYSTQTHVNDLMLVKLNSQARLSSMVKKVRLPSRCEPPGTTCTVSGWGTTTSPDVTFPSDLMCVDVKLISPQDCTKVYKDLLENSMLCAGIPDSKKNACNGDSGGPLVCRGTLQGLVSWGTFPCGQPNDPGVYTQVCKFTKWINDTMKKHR
JMJD2C inh: inhibitors of human GASC-1 (JMJD2C) demethylase. AID 2099. GST-JMJD2C(1-420) H3K9me3 demethylation, DELFIA europium. hit rate 0.069% among 330,000. Q9H3R0. inhibition, % at 2.35 µM;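 active = more than half of a compound's replicate wells show inhibition beyond 50%, single wells judged on their own value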;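 also: signal counts dimethyl H3K9 product captured on neutravidin plate; 0% = median of DMSO wells and 100% = 0.3 times that DMSO median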
Target sequence (Q9H3R0 1-420 limits assumed): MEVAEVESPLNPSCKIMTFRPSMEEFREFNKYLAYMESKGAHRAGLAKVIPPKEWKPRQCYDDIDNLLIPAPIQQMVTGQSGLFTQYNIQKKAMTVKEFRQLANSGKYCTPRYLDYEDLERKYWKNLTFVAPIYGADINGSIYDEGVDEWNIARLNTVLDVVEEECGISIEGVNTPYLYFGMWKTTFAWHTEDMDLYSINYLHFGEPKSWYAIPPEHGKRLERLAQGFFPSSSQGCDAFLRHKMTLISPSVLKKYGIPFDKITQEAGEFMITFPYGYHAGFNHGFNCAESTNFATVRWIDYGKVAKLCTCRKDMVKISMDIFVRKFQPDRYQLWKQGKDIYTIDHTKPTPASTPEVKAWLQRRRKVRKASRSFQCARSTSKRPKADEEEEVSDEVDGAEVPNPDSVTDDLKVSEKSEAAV
ADAM10 confirm: confirmation of inhibitors of human ADAM10 | shares compounds with ADAM10 inh | AID 743208 | hit rate 1% among 2,100 | inhibition, % at 6.95 µM | ADAM10 QFRET peptide cleavage, EDANS fluorescence;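 active = inhibition above about 20% chosen separately for each screening run, limit read from the data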;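 also: 0% = DMSO wells and 100% = marimastat wells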
ADAM17 ctr: counter-screen for ADAM10 exosite inhibitors: inhibitors of human ADAM17 | ADAM17 QFRET peptide cleavage, EDANS fluorescence | hit rate 0.5% among 2,100 | shares compounds with ADAM10 inh | inhibition, % at 6.95 µM;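 active = mean triplicate inhibition above the solvent-only control wells' mean plus 3 SD, cut at about 12% in these data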;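 also: 0% = DMSO wells and 100% = marimastat wells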
ADAM10 counter: counter-screen for ADAM17 exosite inhibitors: inhibitors of human ADAM10; shares compounds with ADAM17 inh; recombinant ADAM10, EDANS/DABCYL FRET peptide cleavage, 3 h; inhibition, % at 6.95 µM; hit rate 47% among 2,900; AID 743256;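 active = mean inhibition over the triplicate runs exceeds the activity threshold set in the earlier primary screen, cut at about 20% in these data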;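 also: 0% = DMSO wells and 100% = marimastat wells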
ADAM17 confirm: human ADAM17 inhibition, confirmation | inhibition, % at 6.95 µM | shares compounds with ADAM17 inh | recombinant ADAM17, EDANS/DABCYL QFRET peptide cleavage | hit rate 65% among 2,900;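 active = mean inhibition across replicates above the hit cutoff set in the primary screen, cut at about 8.5% in these data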;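 also: 0% = DMSO wells and 100% = marimastat wells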
* hit, by the source's call; nt = no result shown. A selection: hits, their analogues and other compounds. The true share with any hit is near 2.5%.

SMILES | ADAM17 inh | NR2E3 ag-1 | NR2E3 ag-2 | ADAM10 inh | KLK7 zymogen act | JMJD2C inh | ADAM10 confirm | ADAM17 ctr | ADAM10 counter | ADAM17 confirm
COc1ccc(-n2nnnc2C(c2ccccc2OC(F)(F)F)N2CCC(n3c(=O)[nH]c4ccccc43)CC2)cc1 (stereo not drawn) | 10* | nt | 23 | 30* | 0 | nt | 7 | 2 | 34* | 20*
COC(=O)C(O)(c1ccc(NC(=S)NC(=O)c2ccc(Cl)cc2Cl)c(C)c1)C(F)(F)F (stereo not drawn) | 11* | -3 | 34 | 23* | 0 | 5 | 8 | 2 | 35* | 18*
COC(=O)C1=C(c2ccc(F)cc2OCc2ccccc2)C[C@@H]2CC[C@H]1N2C(=O)NCCc1ccc(F)cc1 | 11* | 4 | -12 | 27* | 1 | -1 | 9 | 2 | 29* | 13*
Cc1ccc(NP(=O)(Oc2ccccc2F)Oc2ccccc2F)cc1C | 9.6* | 1 | -12 | 26* | 1 | -1 | 8 | 2 | 23* | 12*
COC(=O)C1=C(c2ccc(F)cc2OCc2ccccc2)C[C@@H]2CC[C@H]1N2C(=O)NCc1ccc(N(C)C)cc1 | 9.7* | 4 | 21 | 20* | 1 | -7 | 7 | 3 | 14 | 7
Cc1c(C(=O)c2cccc3ccccc23)c2cccc3c2n1[C@H](CN1CCOCC1)CO3 | 5 | 5 | -35 | 20* | 0 | -5 | 6 | 1 | nt | nt
Nc1ccc(N2CCN(Cc3ccccc3Cl)CC2)c(Cl)c1 | 3 | 3 | 5 | 22* | 0 | -3 | 3 | 1 | nt | nt
COc1ccc(-n2nnnc2C(c2ccccc2OC(F)(F)F)N2CCC3(CC2)C(=O)NCN3c2ccccc2)cc1 (stereo not drawn) | 9.4* | nt | 0 | 25* | -1 | nt | 7 | 2 | 31* | 15*
O=C1C=CC(=O)C2C1C1(Cl)C(Cl)=C(Cl)C2(Cl)C1(Cl)Cl (stereo not drawn) | 9 | nt | -22 | 27* | 1 | nt | 7 | 3 | nt | nt
O=C(CNC(=O)OCc1ccccc1)NCC(=O)Nc1ccc(Br)cc1C(=O)c1ccccc1 | -3 | 6 | 1 | -9 | 0 | 19 | nt | nt | nt | nt
O=C1C2CCCN2C(c2ccc(Cl)cc2)N1c1ccccn1 (stereo not drawn) | 2 | 2 | 19 | -14 | -1 | -1 | nt | nt | nt | nt
COC(=O)CNC(=O)c1cn(CCC#N)nc1-c1ccc(F)cc1 | -4 | 6 | 0 | 1 | 0 | -5 | nt | nt | nt | nt
CC(=NCC1CCCO1)c1c(O)n(Cc2ccccc2)c(=O)[nH]c1=O (stereo not drawn) | -1 | 2 | 8 | -8 | 0 | -1 | nt | nt | nt | nt
COc1ccc(OC)c(C2=NOC(C(=O)N3CCC4(CC3)OCCO4)C2)c1 (stereo not drawn) | -11 | 4 | -6 | -38 | -1 | 7 | nt | nt | nt | nt
O=C(CN1C(=O)CN=C(c2ccccc2)c2cc(Cl)ccc21)NC1CCCCC1 | 6 | nt | nt | 0 | 0 | nt | nt | nt | nt | nt
Cc1cccc(-n2c(C)nc3ccc(Cl)cc3c2=O)c1 | -3 | 0 | 7 | 3 | 0 | 30 | nt | nt | nt | nt
CCOC(=O)C(O)(c1ccc(N(CC)S(=O)(=O)c2ccccc2)cc1)C(F)(F)F (stereo not drawn) | 14* | -1 | 12 | 27* | 1 | -5 | 0 | 0 | 12 | 5
COc1ccc(OC)c(-n2c(O)c(C=NCCN3CCNCC3)c(=O)[nH]c2=S)c1 | -3 | -3 | -47 | -2 | 0 | -14 | nt | nt | nt | nt
CCOC(=O)c1c(C)n(Cc2ccccc2)c2ccc(OCC(O)Cn3nc(C)cc3C)cc12 (stereo not drawn) | 12* | 3 | -25 | 33* | 1 | 4 | 9 | 3 | nt | nt
C[C@H]1CCCC(=O)CCC/C=C/c2cc(O)cc(O)c2C(=O)O1 | 4 | 1 | 24 | 10 | 0 | 16 | nt | nt | nt | nt
O=C(c1ccc(Cl)cc1)C1CCCN(Cc2ccc3nonc3c2)C1 (stereo not drawn) | 1 | 0 | 1 | 6 | 0 | -8 | nt | nt | nt | nt
CCOC(=O)C1C2c3ccccc3O[C@@]1(C)N=C1SCC(=O)N12 (stereo partly drawn) | -2 | 6 | 4 | 4 | 0 | 10 | nt | nt | nt | nt
C/C(=N\NP(=S)(c1ccccc1)c1ccccc1)c1ccc(O)cc1O | 1 | 3 | 9 | 4 | 1 | -11 | nt | nt | nt | nt
N#CC1c2ccccc2-n2nncc2CN1C(=O)c1ccc([N+](=O)[O-])o1 (stereo not drawn) | 0 | nt | nt | -1 | 0 | nt | nt | nt | nt | nt
CCOc1cc(CNCCc2c[nH]c3ccccc23)cc(Cl)c1OCC | 14* | -4 | 14 | 27* | 1 | 1 | 0 | 0 | 3 | 1
SMILES | ADAM17 inh | NR2E3 ag-1 | NR2E3 ag-2 | ADAM10 inh | KLK7 zymogen act | JMJD2C inh | ADAM10 confirm | ADAM17 ctr | ADAM10 counter | ADAM17 confirm
Cc1cc(N=Nc2ccccc2C)ccc1N | 6 | -1 | nt | 23* | -1 | -3 | 2 | 0 | nt | nt
CCOC(=O)[C@@H]1[C@H]2COc3ccc(Br)cc3[C@@H]2N2C(=O)N(c3cccc(C)c3)C(=O)[C@]12C | 4 | 2 | 9 | 20* | 0 | -6 | 4 | 1 | nt | nt
COC(=O)C1=C(c2ccc(F)cc2OCc2ccccc2)C[C@@H]2CC[C@H]1N2C(=O)NCc1cccc(C(F)(F)F)c1 | 16* | 0 | 8 | 24* | -1 | -3 | 7 | 2 | 19 | 13*
Cc1cc(NC(=O)CCC(=O)N2CCC3(CC2)OCCO3)no1 | -2 | 0 | 24 | -1 | 1 | 9 | nt | nt | nt | nt
O=C(CNC(=O)OCc1ccccc1)Nc1ccc(Br)cc1C(=O)c1ccccc1 | 8 | -2 | 13 | 20* | 0 | 14 | 6 | 2 | nt | nt
S=C1NC2(CCCCC2)NC12CCCCC2 | 0 | 1 | 11 | 3 | 0 | -3 | nt | nt | nt | nt
CCC(c1nnnn1-c1ccc(OC)cc1)N1CCC(n2c(=O)[nH]c3ccccc32)CC1 (stereo not drawn) | 2 | nt | 4 | 2 | 0 | nt | nt | nt | nt | nt
CC1=C(C)CC2(C(=O)NC(=O)NC2=O)C(C)C1 (stereo not drawn) | 2 | nt | -6 | -5 | 0 | nt | nt | nt | nt | nt
COC(=O)C1=C(c2ccc(-c3ccccc3)c(F)c2)C[C@@H]2CC[C@H]1N2C(=O)NCCOc1ccc(OC)cc1 | 22* | -1 | -1 | 40* | 1 | -5 | 5 | 2 | 21* | 12*

Screening results: PubChem, several laboratories
